Measured values reported in ChEMBL document CHEMBL1255287, “Induction of L1 and L2 beta-lactamase production in Stenotrophomonas maltophilia is dependent on an AmpR-type regulator” (2008).
Converted amounts (≈) assume the structure as drawn. The source made the active and inactive calls. The calls are words filed in the database; no cut-off is given here.

Assays:
[1] = system: Stenotrophomonas maltophilia; experiment: Induction of beta-lactamase L2 expression in Stenotrophomonas maltophilia K279a at 5 to 20 mg/L after 2 hrs […]; format: functional, organism-based
How it was run: (§1)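 Cells at OD600 0.4 grown 2 h with inducer at the stated concentration. Nitrocefin-hydrolysing activity measured in cell extracts, total first, then L2 alone after adding EDTA to 100 μM (inhibits L1). L1 = total − L2. Specific activity divided by that of an identically treated uninduced culture gives fold induction. Mean of three experiments.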

[2] = system: Stenotrophomonas maltophilia; experiment: Induction of beta-lactamase L1 expression in Stenotrophomonas maltophilia K279a at 5 to 20 mg/L after 2 hrs […]; format: functional, organism-based; how it was run: as §1
[3] = system: Stenotrophomonas maltophilia; experiment: Antimicrobial activity against Stenotrophomonas maltophilia K279a expressing beta-lactamase L1 and L2 by agar dilution method; format: functional
How it was run: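 MICs by BSAC standard agar dilution on Mueller-Hinton agar against wild-type K279a and its ampR frameshift derivative.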

[4] = system: Stenotrophomonas maltophilia; experiment: Antimicrobial activity against Stenotrophomonas maltophilia K279a harboring -121 frameshift mutation in ampR gene by agar dilution method; format: functional
How it was run: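 MICs by BSAC standard agar dilution on Mueller-Hinton agar against S. maltophilia K279a carrying a frameshift-disrupted ampR (ampRFS); values in mg/liter.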

[5] = system: Stenotrophomonas maltophilia; experiment: Induction of beta-lactamase L2 expression in Stenotrophomonas maltophilia M2 mutant assessed as L2 activity at 10 mg/L after 2 hrs by […] method; format: functional
How it was run: (§2)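 Nutrient broth cultures were grown to OD600 0.4, then exposed to 10 mg/liter imipenem as inducer for 2 h. Uninduced cultures were grown to OD600 0.6. Total nitrocefin-hydrolysing specific activity of cell extracts was read spectrophotometrically, then reassayed after adding EDTA to 100 μM to inhibit L1. Values are percent L1 or L2 of total activity, as means of three experiments.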

[6] = system: Stenotrophomonas maltophilia; experiment: Induction of beta-lactamase L2 expression in Stenotrophomonas maltophilia M1 mutant assessed as L2 activity at 10 mg/L after 2 hrs by […] method; format: functional; how it was run: as §2
[7] = system: Stenotrophomonas maltophilia; experiment: Induction of beta-lactamase L1 expression in Stenotrophomonas maltophilia M1 mutant assessed as L1 activity at 10 mg/L after 2 hrs by […] method; format: functional; how it was run: as §2
[8] = system: Stenotrophomonas maltophilia; experiment: Induction of beta-lactamase L1 expression in Stenotrophomonas maltophilia K279a at 0.1 to 0.8 mg/L after 2 hrs […]; format: functional, organism-based; how it was run: as §1
[9] = system: Stenotrophomonas maltophilia; experiment: Induction of beta-lactamase L1 expression in Stenotrophomonas maltophilia M2 mutant assessed as L1 activity at 10 mg/L after 2 hrs by […] method; format: functional; how it was run: as §2
[10] = system: Stenotrophomonas maltophilia; experiment: Induction of beta-lactamase L2 expression in Stenotrophomonas maltophilia K279a at 0.1 to 0.8 mg/L after 2 hrs […]; format: functional, organism-based; how it was run: as §1

SMILES	MIC [3] [µg/mL]	MIC [4] [µg/mL]	further results
CO[C@@]1(NC(=O)Cc2cccs2)C(=O)N2C(C(=O)O)=C(COC(N)=O)CS[C@@H]21	–	–	Activity [1]: Active; Activity [2]: Active
CC1(C)S[C@@H]2[C@H](NC(=O)[C@H](N)c3ccccc3)C(=O)N2[C@H]1C(=O)O [AMPICILLIN]	2050 (≈ 5860 µM)	8	–
CO/N=C(\C(=O)N[C@@H]1C(=O)N2C(C(=O)O)=C(COC(C)=O)CS[C@H]12)c1csc(N)n1 [CEFOTAXIME]	1020 (≈ 2250 µM)	< 4	–
CC(C)(O/N=C(\C(=O)N[C@@H]1C(=O)N2C(C(=O)[O-])=C(C[n+]3ccccc3)CS[C@H]12)c1csc(N)n1)C(=O)O [CEFTAZIDIME]	128 (≈ 234 µM)	< 4	–
C[C@@H](O)[C@H]1C(=O)N2C(C(=O)O)=C(SCCNC=N)C[C@H]12 [IMIPENEM ANHYDROUS]	64 (≈ 214 µM)	< 4	Activity [5]: 39%; Activity [6]: 34%; Activity [7]: 66%; Activity [8]: Active; Activity [9]: 61%; Activity [10]: Active
C[C@@H](O)[C@H]1C(=O)N2C(C(=O)O)=C(S[C@@H]3CN[C@H](C(=O)N(C)C)C3)[C@H](C)[C@H]12 [MEROPENEM]	64 (≈ 167 µM)	< 4	–
CCN1CCN(C(=O)N[C@@H](C(=O)N[C@@H]2C(=O)N3[C@@H]2SC(C)(C)[C@@H]3C(=O)O)c2ccccc2)C(=O)C1=O [PIPERACILLIN]	2050 (≈ 3960 µM)	32	–
